Test results from ChEMBL document CHEMBL1124270, “Quinolone antibacterial agents. Synthesis and structure-activity relationships of 8-substituted quinoline-3-carboxylic acids and 1,8-naphthyridine-3-carboxylic acids” (1988).
In brackets after ≈: the same amount, converted by molar mass.

How the values were obtained:
Format in all cases: functional
Escherichia coli [1] = assay: Minimum inhibitory concentration against Escherichia coli vogel in vitro.
Streptococcus pyogenes = assay: Minimum inhibitory concentration against Streptococcus pyogenes C203 in vitro.
Mus musculus [2] = assay: In vivo potency against Escherichia coli vogel using mouse protection assay when given subcutaneously; conditions: sc, read-out: PD50
Streptococcus pneumoniae = assay: Minimum inhibitory concentration against Streptococcus pneumoniae SV-1 in vitro.
Escherichia coli [3] = assay: Minimum inhibitory concentration against Escherichia coli H560 in vitro.
Mus musculus [4] = assay: In vivo potency against Escherichia coli vogel using mouse protection assay when given perorally; conditions: po, read-out: PD50
Staphylococcus aureus [5] = assay: Minimum inhibitory concentration against Staphylococcus aureus H228 in vitro.
Enterococcus faecalis = assay: Minimum inhibitory concentration against Streptococcus faecalis MGH-2 in vitro.
Staphylococcus aureus [6] = assay: Minimum inhibitory concentration against Staphylococcus aureus UC-76 in vitro.
Klebsiella pneumoniae = assay: Minimum inhibitory concentration against Klebsiella pneumoniae MGH-2 in vitro.
Enterobacter cloacae = assay: Minimum inhibitory concentration against Enterobacter cloacae HA 2646 in vitro.
Pseudomonas aeruginosa = assay: Minimum inhibitory concentration against Pseudomonas aeruginosa UI-18 in vitro.
Escherichia coli [7] = assay: Minimum concentration needed to produce linear DNA at an intensity relative to oxolinic at 10 ug/mL in Escherichia coli H560 in vitro.
How it was run: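 DNA gyrase cleavage test, run as previously described: end point is the lowest drug level (µg/mL) that yields linear DNA at a band intensity matching oxolinic acid at 10 µg/mL. Values come from duplicate or triplicate experiments and are stated as accurate to ±50%.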

Providencia rettgeri = assay: Minimum inhibitory concentration against Providencia rettgeri H1771 in vitro.

Compound | MIC (Escherichia coli [1]) | MIC (Streptococcus pyogenes) | ED50 (Mus musculus [2]) | MIC (Streptococcus pneumoniae) | MIC (Escherichia coli [3]) | ED50 (Mus musculus [4]) | MIC (Staphylococcus aureus [5]) | MIC (Enterococcus faecalis) | MIC (Staphylococcus aureus [6]) | MIC (Klebsiella pneumoniae) | MIC (Enterobacter cloacae) | MIC (Pseudomonas aeruginosa) | DNA cleavage conc (gyrase) (Escherichia coli [7]) | MIC (Providencia rettgeri)
NCC1CCN(c2cc3c(cc2F)c(=O)c(C(=O)O)cn3C2CC2)C1 (centres undefined) | 0.05 µg/mL (≈ 0.145 µM) | 0.025 µg/mL (≈ 0.0724 µM) | 2 mg/kg | 0.003 µg/mL (≈ 0.00869 µM) | 0.006 µg/mL (≈ 0.0174 µM) | > 100 mg/kg | 0.025 µg/mL (≈ 0.0724 µM) | 0.025 µg/mL (≈ 0.0724 µM) | 0.006 µg/mL (≈ 0.0174 µM) | 0.05 µg/mL (≈ 0.145 µM) | 0.05 µg/mL (≈ 0.145 µM) | 0.8 µg/mL (≈ 2.32 µM) | 0.5 µg/mL | 0.2 µg/mL (≈ 0.579 µM)
CC1COc2c(N3CCC(CN)C3)c(F)cc3c(=O)c(C(=O)O)cn1c23 (centres undefined) | 0.2 µg/mL (≈ 0.553 µM) | 0.025 µg/mL (≈ 0.0692 µM) | – | 0.025 µg/mL (≈ 0.0692 µM) | 0.05 µg/mL (≈ 0.138 µM) | > 100 mg/kg | 0.2 µg/mL (≈ 0.553 µM) | 0.1 µg/mL (≈ 0.277 µM) | 0.05 µg/mL (≈ 0.138 µM) | 0.4 µg/mL (≈ 1.11 µM) | 0.2 µg/mL (≈ 0.553 µM) | 1.6 µg/mL (≈ 4.43 µM) | 0.5 µg/mL | 0.8 µg/mL (≈ 2.21 µM)
CNCC1CCN(c2c(F)cc3c(=O)c(C(=O)O)cn4c3c2OCC4C)C1 (centres undefined) | 0.2 µg/mL (≈ 0.533 µM) | 0.05 µg/mL (≈ 0.133 µM) | – | 0.1 µg/mL (≈ 0.266 µM) | 0.2 µg/mL (≈ 0.533 µM) | – | 0.4 µg/mL (≈ 1.07 µM) | 0.1 µg/mL (≈ 0.266 µM) | 0.025 µg/mL (≈ 0.0666 µM) | 0.4 µg/mL (≈ 1.07 µM) | 0.4 µg/mL (≈ 1.07 µM) | 1.6 µg/mL (≈ 4.26 µM) | 1 µg/mL | 3.1 µg/mL (≈ 8.26 µM)
CCNCC1CCN(c2c(F)cc3c(=O)c(C(=O)O)cn(C4CC4)c3c2Cl)C1 (centres undefined) | 0.05 µg/mL (≈ 0.123 µM) | 0.006 µg/mL (≈ 0.0147 µM) | – | 0.003 µg/mL (≈ 0.00736 µM) | 0.025 µg/mL (≈ 0.0613 µM) | – | 0.013 µg/mL (≈ 0.0319 µM) | 0.013 µg/mL (≈ 0.0319 µM) | 0.003 µg/mL (≈ 0.00736 µM) | 0.1 µg/mL (≈ 0.245 µM) | 0.05 µg/mL (≈ 0.123 µM) | 0.8 µg/mL (≈ 1.96 µM) | 0.1 µg/mL | 0.2 µg/mL (≈ 0.49 µM)
CNCC1CCN(c2cc3c(cc2F)c(=O)c(C(=O)O)cn3C2CC2)C1 (centres undefined) | 0.1 µg/mL (≈ 0.278 µM) | 0.05 µg/mL (≈ 0.139 µM) | – | 0.05 µg/mL (≈ 0.139 µM) | 0.1 µg/mL (≈ 0.278 µM) | 35 mg/kg | 0.2 µg/mL (≈ 0.556 µM) | 0.1 µg/mL (≈ 0.278 µM) | 0.025 µg/mL (≈ 0.0696 µM) | 0.2 µg/mL (≈ 0.556 µM) | 0.2 µg/mL (≈ 0.556 µM) | 0.8 µg/mL (≈ 2.23 µM) | 0.5 µg/mL | 0.4 µg/mL (≈ 1.11 µM)
Nc1c(N2CCNCC2)c(F)cc2c(=O)c(C(=O)O)cn(C3CC3)c12 | 0.4 µg/mL (≈ 1.15 µM) | 6.3 µg/mL (≈ 18.2 µM) | 2 mg/kg | 12.5 µg/mL (≈ 36.1 µM) | 0.2 µg/mL (≈ 0.577 µM) | 58 mg/kg | 6.3 µg/mL (≈ 18.2 µM) | 12.5 µg/mL (≈ 36.1 µM) | 0.8 µg/mL (≈ 2.31 µM) | 0.8 µg/mL (≈ 2.31 µM) | 0.4 µg/mL (≈ 1.15 µM) | 0.8 µg/mL (≈ 2.31 µM) | 2.5 µg/mL | 0.4 µg/mL (≈ 1.15 µM)
CC(C)NCC1CCN(c2c(F)cc3c(=O)c(C(=O)O)cn4c3c2OCC4C)C1 (centres undefined) | 0.2 µg/mL (≈ 0.496 µM) | 0.2 µg/mL (≈ 0.496 µM) | 2 mg/kg | 0.05 µg/mL (≈ 0.124 µM) | 0.4 µg/mL (≈ 0.991 µM) | 8 mg/kg | 0.05 µg/mL (≈ 0.124 µM) | 0.05 µg/mL (≈ 0.124 µM) | 0.4 µg/mL (≈ 0.991 µM) | 0.8 µg/mL (≈ 1.98 µM) | 0.4 µg/mL (≈ 0.991 µM) | 0.2 µg/mL (≈ 0.496 µM) | – | 3.1 µg/mL (≈ 7.68 µM)
CC1COc2c(N3CCC(CN(C)C)C3)c(F)cc3c(=O)c(C(=O)O)cn1c23.Cl (centres undefined) | 0.2 µg/mL | 0.05 µg/mL | – | 0.05 µg/mL | 0.2 µg/mL | – | 0.2 µg/mL | 0.4 µg/mL | 0.05 µg/mL | 0.4 µg/mL | 0.4 µg/mL | 3.1 µg/mL | 1 µg/mL | 0.8 µg/mL
Cl.O=C(O)c1cn(C2CC2)c2c([N+](=O)[O-])c(N3CCNCC3)c(F)cc2c1=O | 0.2 µg/mL | 12.5 µg/mL | 3 mg/kg | 12.5 µg/mL | 0.4 µg/mL | 10 mg/kg | 1.6 µg/mL | 6.3 µg/mL | 0.4 µg/mL | 0.8 µg/mL | 0.2 µg/mL | 1.6 µg/mL | – | 3.1 µg/mL
Cl.Nc1c(N2CCC(N)C2)c(F)cc2c(=O)c(C(=O)O)cn(C3CC3)c12 (centres undefined) | 0.4 µg/mL | 3.1 µg/mL | 6 mg/kg | 3.1 µg/mL | 0.1 µg/mL | 50 mg/kg | 3.1 µg/mL | 3.1 µg/mL | 0.4 µg/mL | 0.4 µg/mL | 0.2 µg/mL | 1.6 µg/mL | 18 µg/mL | 0.8 µg/mL
CCNCC1CCN(c2cc3c(cc2F)c(=O)c(C(=O)O)cn3C2CC2)C1.Cl (centres undefined) | 0.2 µg/mL | 0.05 µg/mL | – | 0.2 µg/mL | 0.05 µg/mL | 35 mg/kg | 0.4 µg/mL | 0.2 µg/mL | 0.013 µg/mL | 0.2 µg/mL | 0.4 µg/mL | 1.6 µg/mL | 1 µg/mL | 0.8 µg/mL
CCNCC1CCN(c2c(F)cc3c(=O)c(C(=O)O)cn(C4CC4)c3c2N)C1.Cl.Cl (centres undefined) | 0.4 µg/mL | 0.2 µg/mL | – | 0.4 µg/mL | 0.8 µg/mL | – | 0.8 µg/mL | 0.2 µg/mL | 0.05 µg/mL | 0.8 µg/mL | 0.4 µg/mL | 3.1 µg/mL | 2.5 µg/mL | 1.6 µg/mL
CNCC1CCN(c2c(F)cc3c(=O)c(C(=O)O)cn(C4CC4)c3c2N)C1.Cl (centres undefined) | 0.8 µg/mL | 0.4 µg/mL | – | 1.6 µg/mL | 1.6 µg/mL | – | 1.6 µg/mL | 1.6 µg/mL | 0.2 µg/mL | 3.1 µg/mL | 3.1 µg/mL | 6.3 µg/mL | 5 µg/mL | 6.3 µg/mL
CCNCC1CCN(c2c(F)cc3c(=O)c(C(=O)O)cn(C4CC4)c3c2[N+](=O)[O-])C1.Cl (centres undefined) | 0.4 µg/mL | 0.2 µg/mL | – | 0.1 µg/mL | 0.4 µg/mL | – | 0.4 µg/mL | 0.4 µg/mL | 0.1 µg/mL | 0.8 µg/mL | 0.4 µg/mL | 6.3 µg/mL | – | 1.6 µg/mL
CC(C)NCC1CCN(c2cc3c(cc2F)c(=O)c(C(=O)O)cn3C2CC2)C1.Cl (centres undefined) | 0.1 µg/mL | 0.05 µg/mL | 4 mg/kg | 0.025 µg/mL | 0.05 µg/mL | 25 mg/kg | 0.2 µg/mL | 0.1 µg/mL | 0.025 µg/mL | 0.2 µg/mL | 0.1 µg/mL | 3.1 µg/mL | – | 0.8 µg/mL
Cl.NC1CCN(c2c(F)cc3c(=O)c(C(=O)O)cn(C4CC4)c3c2[N+](=O)[O-])C1 (centres undefined) | 0.2 µg/mL | 1.6 µg/mL | 9 mg/kg | 1.6 µg/mL | 0.4 µg/mL | 30 mg/kg | 0.8 µg/mL | 1.6 µg/mL | 0.2 µg/mL | 0.4 µg/mL | 0.2 µg/mL | 1.6 µg/mL | – | 0.8 µg/mL
